A selection: hits, their analogues and other compounds. The true share with any hit is near 1.9%.
APJ ag – agonists of human apelin receptor APJ, primary screen, CHO-K1 cells, PathHunter beta-arrestin, luminescence | 330,000 tested, 0.11% active | activation, % at 20 µM | 0% DMSO wells, 100% apelin | P35414;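 active = activation more than six SD over the plate average, tested at 20 µM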
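Assay system: CHO-K1 APJ beta-arrestin complementation cell line / Compound: single test compound dose, 20 µM final, 1% DMSO / Times: overnight seeding, 90 min compound at 25 °C, 1 h detection / Technique: beta-gal luminescence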
APJ antag – antagonists of human apelin receptor APJ, primary screen, CHO-K1 cells, beta-arrestin complementation, luminescence | AID 2521, 2010 | P35414 | 330,000 tested, 0.32% active | inhibition, % at 20 µM;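 active = inhibition above about 40% at 20 µM, limit read from the data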;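 also: cells challenged with 10 nM apelin-13 agonist together with compound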
EBI2 antag – EBI2 receptor antagonists, beta-arrestin recruitment, primary screen, cell-based, luminescence, 7a,25-OHC stimulation, uHTS; G-protein coupled receptor 183 (Homo sapiens), P32249; 7a,25-OHC stimulated; inhibition, % at 5 µM; 360,000 tested, 0.81% active; AID 651636, 2012; in the data active = inhibition above about 38%;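 also: enzyme fragment complementation signal reports receptor beta-arrestin coupling in cells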
Target sequence (P32249 whole entry, looked up, the tested form may be a part): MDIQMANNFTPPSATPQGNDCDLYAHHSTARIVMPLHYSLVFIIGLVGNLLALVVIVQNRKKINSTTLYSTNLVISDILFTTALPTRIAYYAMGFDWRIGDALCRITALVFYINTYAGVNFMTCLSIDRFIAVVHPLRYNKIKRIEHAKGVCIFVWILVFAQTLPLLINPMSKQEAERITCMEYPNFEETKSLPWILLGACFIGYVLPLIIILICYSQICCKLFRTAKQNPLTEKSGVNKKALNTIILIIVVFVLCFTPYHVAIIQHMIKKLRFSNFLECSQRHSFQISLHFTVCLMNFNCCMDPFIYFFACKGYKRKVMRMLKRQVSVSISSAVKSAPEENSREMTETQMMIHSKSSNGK
H9c2 TAG inh – inhibitors of triacylglycerol accumulation, primary screen, cell-based, uHTS, fluorescence, H9c2 | 230,000 tested, 0.66% active | inhibition, % at 12.5 µM | AID 651582, 2012 | H9c2 cells, Nile Red lipid (TAG) fluorescence; cells loaded with 200 µM oleic acid;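 active = pattern-corrected inhibition of lipid staining of at least 50% with the nuclear-stain viability signal not falling by more than 50%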
CXCR6 inh – CXCR6 receptor inhibitors, primary screen, cell-based, beta-arrestin, luminescence, CHO-K1 PathHunter, 1536-well; inhibition, % at 20 µM; 360,000 tested, 0.36% active; AID 602244, 2012; in the data active = inhibition above about 34%, passing the limit was not always enough;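 also: antagonist mode with CXCL16 agonist at 10 nM final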
CCR6 antagonist – CCR6 receptor antagonists, primary screen, cell-based, CHO-K1, luminescence, beta-arrestin, uHTS | C-C chemokine receptor type 6 (Homo sapiens), P51684 | CHO-K1 CCR6 PathHunter beta-arrestin, CCL20-stimulated | AID 493098, 2011 | inhibition, % at 20 µM | 340,000 tested, 0.49% active;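 active = compounds whose inhibition of the agonist-driven luminescence signal at 20 µM reaches about 50%, limit read from the data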;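 also: cells stimulated with CCL20 at 14 nM final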
Target sequence (P51684 whole entry, looked up): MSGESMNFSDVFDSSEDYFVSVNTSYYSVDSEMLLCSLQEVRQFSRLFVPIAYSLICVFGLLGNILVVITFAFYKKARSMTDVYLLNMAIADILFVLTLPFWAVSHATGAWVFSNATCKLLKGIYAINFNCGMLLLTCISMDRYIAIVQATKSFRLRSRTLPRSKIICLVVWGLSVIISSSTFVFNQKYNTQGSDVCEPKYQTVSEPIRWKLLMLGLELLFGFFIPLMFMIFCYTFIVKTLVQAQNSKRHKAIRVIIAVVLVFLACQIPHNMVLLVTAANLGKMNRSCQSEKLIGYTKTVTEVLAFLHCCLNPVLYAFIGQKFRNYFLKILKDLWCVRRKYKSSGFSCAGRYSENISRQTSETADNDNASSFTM
EBI2 antag conf – EBI2 antagonist hit retest, beta-arrestin, confirmation, cell-based, single concentration, luminescence, 7a,25-OHC stimulation; 7a,25-OHC antagonism; inhibition, % at 5 µM; AID 651997, 2013; shares compounds with EBI2 antag; 2,400 tested, 29% active;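 active = inhibition of at least 50%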
EBI2 agonist – EBI2 agonist activity of antagonist hits, confirmation, counter-screen for EBI2 antagonist project, cell-based, single concentration, agonist mode, luminescence | activation, % at 5 µM | AID 652000, 2013 | shares compounds with EBI2 antag | 2,400 tested, under 10 active | EBI2-expressing cells, 60 min; 0% vehicle, 100% 7α,25-dihydroxycholesterol control;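 active = activation of at least 50%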
bGal cs – E. coli beta-galactosidase enzyme inhibition, confirmation, counter-screen for EBI2 antagonist project, biochemical, luminescence, single concentration. shares compounds with EBI2 antag. purified beta-galactosidase, luminescent Galacton Star, 15 min. inhibition, % at 5 µM. 2,400 tested, 1% active. AID 652176, 2013;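 active = replicate-average signal at least 3 plate SD below neutral wells, shown as high inhibition, flagging enzyme-inhibiting false positives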;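 also: higher means stronger loss of beta-gal luminescence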
Each line names hits and unclear results; the compound was inactive in the other large screens (follow-up assays come after a bar, where shown).

O=C(NCc1ccccc1)c1cc(C2CCCCN2C(=O)c2ccc(Cl)cc2)on1 (centres undefined)	none (no result: APJ ag, APJ antag, CCR6 antagonist)
CCCCN1C(=O)C(CC(=O)NCCCN(C)C)CC(C(=O)N(C(C)C)C(C)C)=C1C (centres undefined)	none (no result: APJ ag, APJ antag, H9c2 TAG inh, CCR6 antagonist)
CCS(=O)(=O)N1CCN(c2c(Cl)cccc2[N+](=O)[O-])CC1	none
O=C(NCCC1=CCCCC1)C1CCCN(S(=O)(=O)c2ccccc2)C1 (centres undefined)	none (no result: H9c2 TAG inh)
O=C(NCc1ccc(Cl)cc1)C1CCC(CNS(=O)(=O)c2ccccc2)CC1 (centres undefined)	EBI2 antag 59.3 (no result: H9c2 TAG inh) | EBI2 antag conf inactive | EBI2 agonist inactive | bGal cs inactive
Cc1cccc(C)c1NC(=O)CNC(=O)c1ccncc1	none
COc1cc2[nH]c(=O)n3nc(-c4ccccc4)nc3c2cc1OC	none
O=C(COc1cccnc1[N+](=O)[O-])Nc1ccccc1Sc1ccccc1	EBI2 antag 48 (no result: H9c2 TAG inh) | EBI2 antag conf inactive | EBI2 agonist inactive | bGal cs inactive
COc1ccc(N2CC(C(=O)Nc3ccc([N+](=O)[O-])cc3Br)CC2=O)cc1 (centres undefined)	none (no result: H9c2 TAG inh)
COc1ccc(N(C(=O)c2snc(C(N)=O)c2N)C(C(=O)NC2CCCCC2)c2ccc(C)o2)cc1 (centres undefined)	none (no result: H9c2 TAG inh)
C=CCNc1oc(Cc2cccc3ccccc23)nc1C#N	none
O=C(c1cccc(C(=O)N2CCN(c3ccccc3F)CC2)c1)N1CCN(c2ccccc2F)CC1	none
COc1ccc([C@H]2CC(=O)C=C(c3ccc4ncccc4c3)C2)cc1OC	EBI2 antag 47.3 | EBI2 antag conf inactive | EBI2 agonist inactive | bGal cs inactive
CCN(CC)S(=O)(=O)c1ccc(NC(=O)C2CC(=O)N(c3ccc4c(c3)OCCO4)C2)cc1 (centres undefined)	none (no result: APJ ag, APJ antag)
CC(C)(C)CC(C)(C)NC(=O)CSCC(=O)Nc1ccc2ccccc2c1	EBI2 antag 71 (no result: H9c2 TAG inh) | EBI2 antag conf inactive | EBI2 agonist inactive | bGal cs inactive
COC(=O)C1(Cc2cc(-c3ccc(Cl)cc3)no2)CCN(C(=O)OC(C)(C)C)CC1	none
CCOc1ccc(S(=O)(=O)N2CCN(C(=O)CCOc3ccccc3C)CC2)cc1	none
COC(=O)[C@@]12C[C@@H](CC(=O)N3CCCC3)C(=O)N(Cc3ccccc3)C1=CCC(C)(C)C2	none (no result: APJ ag, APJ antag, H9c2 TAG inh, CXCR6 inh, CCR6 antagonist)
O=C1C=C(c2cc3ccccc3s2)C[C@@H](c2ccc(F)cc2)C1	EBI2 antag 53 | EBI2 antag conf inactive | EBI2 agonist inactive | bGal cs inactive
O=C(Nc1ccc(N2CCOCC2)cc1)c1ccc(Cl)c(S(=O)(=O)N2CCCCC2)c1	none
OC[C@@H]1CN(Cc2cccc(C(F)(F)F)c2)C[C@H](n2cnc3c(NCc4ccc(F)cc4)ncnc32)O1	none (no result: APJ ag, APJ antag, CCR6 antagonist)
COc1ccc([C@H]2CC(=O)C=C(c3ccc(OC)c(F)c3)C2)cc1	EBI2 antag 51 | EBI2 antag conf inactive | EBI2 agonist inactive | bGal cs inactive
CC1CCN(C(=O)c2cc3ccccc3c(=O)o2)CC1	none (no result: H9c2 TAG inh)
Cc1cc2ccccn2c1C(=O)c1nc(N2CCOCC2)ncc1Cl	none (no result: H9c2 TAG inh)
Cc1ccc(NC(=O)COc2ccc3c(c2)OCO3)c(Cl)c1	none
O=C(CSc1ccc(Cl)cc1)N1CCN(c2ccc([N+](=O)[O-])cc2Cl)CC1	EBI2 antag 84 | EBI2 antag conf inactive | EBI2 agonist inactive | bGal cs inactive
Cc1noc(C)c1C(=O)OCC(=O)/C=C1/N(C)c2ccccc2C1(C)C	none (no result: APJ ag, APJ antag)
COc1ccc2nc3n(c(=O)c2c1)-c1cc2ccccc2cc1C(=O)NC3Cc1ccccc1 (centres undefined)	EBI2 antag 41 (no result: APJ ag, APJ antag, CCR6 antagonist) | EBI2 antag conf inactive | EBI2 agonist inactive | bGal cs inactive
Cc1ccc2c(C)c(C(=O)N3CCN(Cc4ccc5c(c4)OCO5)CC3)oc2c1C	EBI2 antag 44 (no result: H9c2 TAG inh) | EBI2 antag conf inactive | EBI2 agonist inactive | bGal cs inactive
NC(COCc1ccccc1)c1csc(Nc2nncc3ccccc23)n1 (centres undefined)	none (no result: APJ ag, APJ antag, CCR6 antagonist)
N/C(=N\OS(=O)(=O)c1ccc2ccccc2c1)c1cccnc1	none
Cc1ccc(NC(=O)C2=CCN(S(=O)(=O)c3ccc(F)cc3)CC2)cc1	EBI2 antag 47.1 | EBI2 antag conf inactive | EBI2 agonist inactive | bGal cs inactive
NS(=O)(=O)c1ccc(N/N=C/c2cn(-c3ccccc3)nc2-c2cccs2)cc1	EBI2 antag 41.4 (no result: H9c2 TAG inh) | EBI2 antag conf inactive | EBI2 agonist inactive | bGal cs inactive
Cc1ccc(CNC(=O)C2CCN(S(=O)(=O)c3c(C)noc3/C=C/c3ccco3)CC2)cc1	EBI2 antag 65 | EBI2 antag conf inactive | EBI2 agonist inactive | bGal cs inactive
CC(=O)c1ccc(Nc2ccc(-c3ccccc3F)nn2)cc1	EBI2 antag 42.2 | EBI2 antag conf inactive | EBI2 agonist inactive | bGal cs inactive
Cc1ccc2nc(-c3ccc(NC(=S)NC(=O)C(C)C)cc3)sc2c1	none (no result: H9c2 TAG inh)
CCc1cc(CNC(=O)c2ccc(OC3CCN(C(C)=O)CC3)c(OC)c2)on1	none (no result: H9c2 TAG inh)
Brc1ccc(-c2nnc3sc(CN4CCC5(CC4)OCCO5)cn23)cc1	EBI2 antag 55.8 (no result: H9c2 TAG inh) | EBI2 antag conf inactive | EBI2 agonist inactive | bGal cs inactive
COc1ccc(/C=C/C(=O)N2CCC(c3ccccc3)C2)cc1 (centres undefined)	EBI2 antag 70 (no result: H9c2 TAG inh) | EBI2 antag conf 55 | EBI2 agonist inactive | bGal cs inactive
